HTRA1 inhibitor = blocks human HTRA1 serine peptidase; inhibition, % at 5.96 µM; recombinant HTRA1, FP-rhodamine activity-based probe, fluorescence polarization; actives 0.5% (n = 340,000); Q92743; AID 504803; in the data active = inhibition above about 36%;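 also: 0% = enzyme with DMSO and 100% = wells lacking enzyme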
Target sequence (Q92743 whole entry, looked up): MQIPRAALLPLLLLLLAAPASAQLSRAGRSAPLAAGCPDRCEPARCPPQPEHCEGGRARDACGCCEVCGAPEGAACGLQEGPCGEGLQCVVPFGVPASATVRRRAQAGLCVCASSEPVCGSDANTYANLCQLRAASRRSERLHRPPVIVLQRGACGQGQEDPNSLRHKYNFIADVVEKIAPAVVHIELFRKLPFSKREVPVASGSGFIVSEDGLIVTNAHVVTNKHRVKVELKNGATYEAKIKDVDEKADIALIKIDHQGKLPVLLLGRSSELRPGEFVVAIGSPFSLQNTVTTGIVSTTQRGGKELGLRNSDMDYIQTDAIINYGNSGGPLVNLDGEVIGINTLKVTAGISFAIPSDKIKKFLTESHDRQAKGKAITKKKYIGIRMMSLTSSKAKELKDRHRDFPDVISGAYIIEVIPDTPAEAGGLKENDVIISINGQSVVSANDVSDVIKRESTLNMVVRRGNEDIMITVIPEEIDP
pPAFAH FP inh = inhibitors of human plasma PAF acetylhydrolase (pPAFAH); AID 463082; Q13093; inhibition, % at 3.39 µM; actives 1.5% (n = 330,000); recombinant pPAFAH, FP-rhodamine probe fluorescence polarization;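 active = inhibition above the mean inhibition across the screen plus 3 SD, cut at about 25% in these data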;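 also: inhibitors block binding of the rhodamine activity-based probe so polarization drops; 0% = enzyme with DMSO and 100% = wells lacking pPAFAH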
PAFAH1B2 inh = inhibitors of human PAFAH1B2; P68402; recombinant PAFAH1B2, FP-rhodamine activity probe, fluorescence polarization; inhibition, % at 3.39 µM; actives 1.2% (n = 340,000); AID 492953;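 active = inhibition above the mean of all tested compounds plus 3 SD, cut at about 24% in these data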;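 also: 0% = enzyme with DMSO and 100% = wells lacking PAFAH1B2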
Target sequence (P68402 whole entry, looked up): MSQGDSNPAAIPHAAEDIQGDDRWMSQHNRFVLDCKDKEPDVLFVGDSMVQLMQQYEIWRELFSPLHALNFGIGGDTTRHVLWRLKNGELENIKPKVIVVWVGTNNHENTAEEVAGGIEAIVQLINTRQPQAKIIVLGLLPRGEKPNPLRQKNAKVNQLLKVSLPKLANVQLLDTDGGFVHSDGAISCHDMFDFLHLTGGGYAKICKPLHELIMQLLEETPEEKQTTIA
PAFAH2 FP inh = inhibitors of human PAFAH2 | Q99487 | inhibition, % at 3.39 µM | recombinant PAFAH2, FP-rhodamine activity probe, fluorescence polarization | AID 492956 | actives 0.99% (n = 340,000);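 active = inhibition above the mean over all tested compounds plus 3 SD, cut at about 30% in these data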;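 also: inhibitors block probe labeling of enzyme so polarization drops; 0% = enzyme with DMSO and 100% = wells lacking PAFAH2 protein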
mABHD4 FP = ABHD4 (mouse) inhibition, primary FP screen | Q8VD66 | purified mABHD4, FP-Rh probe fluorescence polarization | inhibition, % at 8.92 µM | actives 0.54% (n = 370,000);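 active = inhibition exceeding the mean over every tested compound plus 3 SD, cut at about 30% in these data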;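 also: 0% = plate median of compound wells and 100% = S159A mutant with DMSO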
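Assay system: wild-type mouse ABHD4 protein; compound: single nominal dose of 8.92 µM, 0.89% DMSO final; schedule: 45 min + 60 min at 25 °C; measured by: FP readout, ex 525 nm / em 598 nm; evaluation: % inhibition of FP-Rh probe binding versus controls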
PAFAH1B3 inh = PAFAH1B3 (human) inhibition. recombinant PAFAH1B3, FP-rhodamine probe, fluorescence polarization. inhibition, % at 3.39 µM. AID 492972. actives 0.28% (n = 340,000). Q15102;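 active = inhibition above the screen-wide average of all tested compounds plus 3 SD, cut at about 25% in these data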;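 also: 0% = enzyme with DMSO only and 100% = wells lacking PAFAH1B3 protein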
* = called active by the depositor. In the library only some 2.8% were active in any assay of this set; here they are far more common.

What do the screens show for `O=C1N[C@H](Cc2ccccc2)COC(=O)[C@@H](Cc2ccc(F)cc2)CC/C=C/C[C@H]1CC(=O)N(CCO)Cc1ccccc1`?
HTRA1 inhibitor: -33.8; pPAFAH FP inh: 28.9*; PAFAH1B2 inh: 6.5; PAFAH2 FP inh: 27.6; mABHD4 FP: -6.7; PAFAH1B3 inh: -2.6

What do the screens show for `COc1ccc(CCNC(=O)c2ccc3c(c2)ncn3C2CCCCC2)cc1`?
mABHD4 FP: 0.2

Results for COc1ccc2c(CC(=O)OCC(=O)Nc3cccc(C)c3)coc2c1 ?
HTRA1 inhibitor: -20.4; pPAFAH FP inh: 32.9*; PAFAH1B2 inh: -3.6; PAFAH2 FP inh: -2.6; mABHD4 FP: 2.7; PAFAH1B3 inh: 10.4

Results for CCOC(=O)[C@@]12CCCC3=C1N(CCC3)C(=O)[C@H]2CC(=O)NCCCCc1ccccc1 ?
mABHD4 FP: -3.4

How did Cc1ccc(S(=O)(=O)N2CCOCC2)cc1C(=O)NCCc1ccc(Cl)cc1 do in these assays?
HTRA1 inhibitor: 6.1; pPAFAH FP inh: 0.5; PAFAH1B2 inh: 29.6*; PAFAH2 FP inh: 0.1; mABHD4 FP: -0.9; PAFAH1B3 inh: 6.7

Results for O=C(CSCc1ccccc1Cl)NNC(=S)Nc1ccccc1 ?
HTRA1 inhibitor: 16.3; pPAFAH FP inh: 28.9*; PAFAH1B2 inh: 7.7; PAFAH2 FP inh: 7.7; mABHD4 FP: 2.5; PAFAH1B3 inh: -5.4

What do the screens show for `O=C(Cn1cc(SCc2ccc(Cl)cc2)c2ccccc21)N1CCOCC1`?
HTRA1 inhibitor: -2.4; pPAFAH FP inh: 7.1; PAFAH1B2 inh: 24.9*; PAFAH2 FP inh: -1.2; mABHD4 FP: -11.7; PAFAH1B3 inh: 0.0

Results for CC1=C(C(=O)OCc2ccccc2)C(c2ccsc2)NC(=O)N1C (stereo not drawn) ?
HTRA1 inhibitor: -0.8; pPAFAH FP inh: 8.6; PAFAH1B2 inh: 3.6; PAFAH2 FP inh: 6.0; mABHD4 FP: -11.9; PAFAH1B3 inh: -6.3

How did O=C(Nc1ccc(S(=O)(=O)Nc2nccs2)cc1)c1cc(-c2ccccc2Cl)nc2ccccc12 do in these assays?
HTRA1 inhibitor: -58.9; pPAFAH FP inh: 25.2*; PAFAH1B2 inh: 2.6; PAFAH2 FP inh: -1.9; mABHD4 FP: -56.2; PAFAH1B3 inh: 9.6

Results for CC(=O)N1CCCN(C(=O)CN2C(=O)CC(C)(C)S(=O)(=O)c3ccccc32)CC1 ?
mABHD4 FP: 0.2

Results for NC(=O)CC[C@@H]1NC(=O)[C@H](CO)NC(=O)c2cc([N+](=O)[O-])cc(I)c2NCCCC[C@@H](C(N)=O)NC(=O)[C@H](Cc2ccc(O)cc2)NC1=O ?
pPAFAH FP inh: -3.5

Results for CC1CCN(c2ccccc2NC(=O)c2cc([N+](=O)[O-])ccc2N2CCOCC2)CC1 ?
HTRA1 inhibitor: 4.3; pPAFAH FP inh: 2.4; PAFAH1B2 inh: 26.9*; PAFAH2 FP inh: -3.7; mABHD4 FP: 6.2; PAFAH1B3 inh: 3.8

What do the screens show for `Cc1cccc(OCC(=O)Nc2nnc(S(=O)(=O)N3CCC(C)CC3)s2)c1`?
HTRA1 inhibitor: -7.9; pPAFAH FP inh: 0.9; PAFAH1B2 inh: 27.2*; PAFAH2 FP inh: 0.9; mABHD4 FP: 3.5; PAFAH1B3 inh: 4.4

Results for CCC1CCc2c(sc(N)c2C(N)=O)C1 (stereo not drawn) ?
HTRA1 inhibitor: -1.1; pPAFAH FP inh: 8.3; PAFAH1B2 inh: -1.6; PAFAH2 FP inh: 0.1; mABHD4 FP: 9.7; PAFAH1B3 inh: 11.0

How did Cc1cc2c(cc1S(=O)(=O)NCC(C)c1ccccc1)n(C)c(=O)c(=O)n2C (stereo not drawn) do in these assays?
HTRA1 inhibitor: 6.1; pPAFAH FP inh: 1.0; PAFAH1B2 inh: 25.5*; PAFAH2 FP inh: -5.7; mABHD4 FP: -2.1; PAFAH1B3 inh: 6.2

Results for COc1ccc(NS(=O)(=O)c2cc(C(=O)OC(C)C(=O)N3CCOCC3)ccc2Cl)cc1 (stereo not drawn) ?
HTRA1 inhibitor: 2.2; pPAFAH FP inh: 1.4; PAFAH1B2 inh: 0.8; PAFAH2 FP inh: -0.9; mABHD4 FP: 3.0; PAFAH1B3 inh: 12.1

How did Cc1nc(C)c(C(=O)Nc2nc3c(C)cccc3s2)o1 do in these assays?
HTRA1 inhibitor: 7.2; pPAFAH FP inh: 29.5*; PAFAH1B2 inh: 3.2; PAFAH2 FP inh: 16.6; mABHD4 FP: 5.1; PAFAH1B3 inh: 10.4

Results for CCCCn1c(NC(=O)c2ccco2)c(S(=O)(=O)c2ccc(C)cc2)c2nc3ccccc3nc21 ?
HTRA1 inhibitor: -35.8; PAFAH1B2 inh: 0.8; PAFAH2 FP inh: 3.7; mABHD4 FP: -7.5; PAFAH1B3 inh: -5.4

How did COc1cccc(/C=C2\CC3(OC(=O)C(C)(C)C)CCCN2C3)c1 (stereo not drawn) do in these assays?
mABHD4 FP: 7.0

Results for CC(C)CC(=NNC(=O)c1ccncc1)c1cc(Cl)ccc1O ?
HTRA1 inhibitor: -2.8; PAFAH1B2 inh: 29.2*; PAFAH2 FP inh: -9.3; mABHD4 FP: 8.6; PAFAH1B3 inh: 8.3

How did CC(C)CC(C(=O)Nc1oc(-c2ccco2)c(-c2ccco2)c1C#N)N1C(=O)c2ccccc2C1=O (stereo not drawn) do in these assays?
HTRA1 inhibitor: -2.7; pPAFAH FP inh: 32.2*; PAFAH1B2 inh: 3.1; PAFAH2 FP inh: 17.7; mABHD4 FP: 21.6; PAFAH1B3 inh: 7.1

How did C#CCN1CC(N(C)CCOC(=O)CSc2ccccc2)CS1(=O)=O (stereo not drawn) do in these assays?
mABHD4 FP: 1.1

What do the screens show for `COc1ccc(C(=O)N/N=C(\C)c2ccc3c(c2)C2C=CCC2C(c2ccccc2)N3)cc1` (stereo not drawn)?
HTRA1 inhibitor: 14.7; pPAFAH FP inh: 9.8; PAFAH1B2 inh: -3.2; PAFAH2 FP inh: 8.5; PAFAH1B3 inh: 0.7

What do the screens show for `CC1(C)CC(=O)C(C=Nc2ccc(O)c(N=CC3=C(O)CC(C)(C)CC3=O)c2)=C(O)C1`?
HTRA1 inhibitor: 20.4; pPAFAH FP inh: 33.2*; PAFAH1B2 inh: 1.0; PAFAH2 FP inh: 55.3*; mABHD4 FP: 6.5; PAFAH1B3 inh: 9.4

Results for COc1ccc(/C=C2\CC3(OC(=O)C4CCCCC4)CCCN2C3)cc1 (stereo not drawn) ?
mABHD4 FP: 4.4

Results for CCCCC(CC)CNS(=O)(=O)c1ccc2c(c1)CCN2C(=O)CCC(=O)O (stereo not drawn) ?
HTRA1 inhibitor: -7.1; pPAFAH FP inh: 31.6*; PAFAH1B2 inh: 16.5; PAFAH2 FP inh: -2.5; mABHD4 FP: -13.8; PAFAH1B3 inh: 9.4

How did CCOc1cc(/C=N/N=C2/NC(=O)C(CC(=O)O)S2)ccc1OCc1ccccc1Cl (stereo not drawn) do in these assays?
HTRA1 inhibitor: -4.6; pPAFAH FP inh: 25.7*; PAFAH1B2 inh: 5.8; PAFAH2 FP inh: 3.6; mABHD4 FP: -11.1; PAFAH1B3 inh: -2.7

What do the screens show for `CC1(c2ccc(Cl)cc2)NC(=S)N2C1NC(=S)N2c1ccccc1` (stereo not drawn)?
HTRA1 inhibitor: -1.9; pPAFAH FP inh: -0.7; PAFAH1B2 inh: 35.0*; PAFAH2 FP inh: 0.1; mABHD4 FP: 0.3; PAFAH1B3 inh: 0.5

What do the screens show for `COc1ccc(S(=O)(=O)Nc2ccccc2C)cc1C(=O)N1CCOCC1`?
HTRA1 inhibitor: -6.8; pPAFAH FP inh: 25.6*; PAFAH1B2 inh: 1.3; PAFAH2 FP inh: 7.8; mABHD4 FP: -1.8; PAFAH1B3 inh: 3.4

How did O=[N+]([O-])c1cc(-c2csc(NCCc3nc4cc(Cl)c(Cl)cc4n3CCCO)n2)ccc1Cl do in these assays?
HTRA1 inhibitor: -38.9; pPAFAH FP inh: 30.9*; PAFAH1B2 inh: 18.1; PAFAH2 FP inh: -2.9; mABHD4 FP: 20.3; PAFAH1B3 inh: 16.5

Source: PubChem
